Measurements: ChEMBL document CHEMBL2375307, “Synthesis and identification of β-aryloxyquinoline based diversely fluorine substituted N-aryl quinolone derivatives as a new class of antimicrobial, antituberculosis and antioxidant agents” (Eur J Med Chem, 2013)
Converted amounts (≈) assume the structure as drawn.

Columns and labels:
Escherichia coli = assay: Antibacterial activity against Escherichia coli MTCC 443 assessed as growth inhibition after overnight incubation by NCCLS broth microdilution method; assay type: functional
Method in brief: (§1)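 Broth microdilution per NCCLS in Mueller Hinton broth, compounds diluted in DMSO. Primary screen at 500, 250 and 200 µg/mL; actives retested at 100, 62.5, 50, 25 and 12.5 µg/mL. Tubes incubated overnight at 37 °C. […] Non-growing tubes subcultured overnight at 37 °C to judge bacteriostatic versus bactericidal action.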

Vibrio cholerae = assay: Antibacterial activity against Vibrio cholerae MTCC 3906 assessed as growth inhibition after overnight incubation by NCCLS broth microdilution method; assay type: functional
Candida albicans = assay: Antifungal activity against Candida albicans MTCC 227 assessed as growth inhibition after overnight incubation by NCCLS broth microdilution method; assay type: functional; method in brief: as §1
Aspergillus fumigatus = assay: Antifungal activity against Aspergillus fumigatus MTCC 3008 assessed as growth inhibition after overnight incubation by NCCLS broth microdilution method; assay type: functional; method in brief: as §1
Clostridium tetani = assay: Antibacterial activity against Clostridium tetani MTCC 449 assessed as growth inhibition after overnight incubation by NCCLS broth microdilution method; assay type: functional
Streptococcus pneumoniae = assay: Antibacterial activity against Streptococcus pneumoniae MTCC 1936 assessed as growth inhibition after overnight incubation by NCCLS broth microdilution method; assay type: functional; method in brief: as §1
Bacillus subtilis = assay: Antibacterial activity against Bacillus subtilis MTCC 441 assessed as growth inhibition after overnight incubation by NCCLS broth microdilution method; assay type: functional; method in brief: as §1
[1] = Antioxidant activity of the compound assessed as ascorbic acid equivalent of ferric tripyridyl triazine reducing activity at 200 ug/mL after 15 mins by FRAP assay; assay type: functional
Method in brief: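 FRAP, modified Benzie and Strain method. Fe(III)-TPTZ reagent made with TPTZ in 40 mM HCl, FeCl3 solution and acetate buffer pH 3.6. 200 µL sample solution mixed with 3 mL reagent and held 15 min at 37 °C. Fe(II)-TPTZ read at 593 nm against an ascorbic acid standard, expressed as ascorbic acid equivalents (mmol/100 g compound).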

[2] = tested on: Mycobacterium tuberculosis; assay: Antitubercular activity against Mycobacterium tuberculosis H37Rv assessed as growth inhibition at 250 ug/mL after 12 to 28 days by Lowenstein-Jensen method relative to control; assay type: functional; settings: read-out: GI
Method in brief: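 Modified Lowenstein-Jensen method. Compound at 250 in DMSO added to liquid L-J medium, then sterilized by inspissation and incubated 24 h at 37 °C. Streaked with H37Rv harvested in 0.85% saline (5 × 10⁴ bacilli/tube) and incubated at 37 °C. Colonies read at 12, 22 and 28 days versus drug-free control; no colonies or <20 colonies scored as inhibition.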

Salmonella typhi = assay: Antibacterial activity against Salmonella typhi MTCC 98 assessed as growth inhibition after overnight incubation by NCCLS broth microdilution method; assay type: functional, Salmonella enterica subsp. enterica serovar Typhi; settings: Salmonella enterica

| Compound | MIC (Escherichia coli) | MIC (Vibrio cholerae) | MIC (Candida albicans) | MIC (Aspergillus fumigatus) | MIC (Clostridium tetani) | MIC (Streptococcus pneumoniae) | MIC (Bacillus subtilis) | Activity [1] | inhibition of growth at 250 µg/mL [2] | MIC (Salmonella typhi) |
| --- | --- | --- | --- | --- | --- | --- | --- | --- | --- | --- |
| CC1(C)CC(=O)C2=C(C1)N(c1ccc(F)c(F)c1)C(N)=C(C#N)C2c1cc2ccccc2nc1Oc1ccc(C#N)cc1 (stereo not drawn) | 125 µg/mL (≈ 218 µM) | 100 µg/mL (≈ 174 µM) | 500 µg/mL (≈ 872 µM) | 500 µg/mL (≈ 872 µM) | 100 µg/mL (≈ 174 µM) | 200 µg/mL (≈ 349 µM) | 200 µg/mL (≈ 349 µM) | 19.6 equiv | 64% | 200 µg/mL (≈ 349 µM) |
| N#Cc1ccc(Oc2nc3ccccc3cc2C=O)cc1 | 100 µg/mL (≈ 365 µM) | 250 µg/mL (≈ 911 µM) | 1000 µg/mL (≈ 3650 µM) | 500 µg/mL (≈ 1820 µM) | 250 µg/mL (≈ 911 µM) | 250 µg/mL (≈ 911 µM) | 200 µg/mL (≈ 729 µM) | 19.2 equiv | 42% | 100 µg/mL (≈ 365 µM) |
| COc1ccc2nc(Oc3ccc(C#N)cc3)c(C3C(C#N)=C(N)N(c4cc(F)ccc4F)C4=C3C(=O)CC(C)(C)C4)cc2c1 (stereo not drawn) | 200 µg/mL (≈ 331 µM) | 200 µg/mL (≈ 331 µM) | > 1000 µg/mL | > 1000 µg/mL | 200 µg/mL (≈ 331 µM) | 250 µg/mL (≈ 414 µM) | 250 µg/mL (≈ 414 µM) | 25.4 equiv | 54% | 250 µg/mL (≈ 414 µM) |
| CC1(C)CC(=O)C2=C(C1)N(c1cc(F)ccc1F)C(N)=C(C#N)C2c1cc2ccccc2nc1Oc1ccc(C#N)cc1 (stereo not drawn) | 250 µg/mL (≈ 436 µM) | 250 µg/mL (≈ 436 µM) | 500 µg/mL (≈ 872 µM) | 1000 µg/mL (≈ 1740 µM) | 200 µg/mL (≈ 349 µM) | 100 µg/mL (≈ 174 µM) | 250 µg/mL (≈ 436 µM) | 84.4 equiv | 21% | 250 µg/mL (≈ 436 µM) |
| N#CC1=C(N)N(c2ccc(F)c(F)c2)C2=C(C(=O)CCC2)C1c1cc2ccccc2nc1Oc1ccc(C#N)cc1 (stereo not drawn) | 100 µg/mL (≈ 183 µM) | 100 µg/mL (≈ 183 µM) | 250 µg/mL (≈ 458 µM) | > 1000 µg/mL | 100 µg/mL (≈ 183 µM) | 100 µg/mL (≈ 183 µM) | 250 µg/mL (≈ 458 µM) | 193 equiv | 75% | 125 µg/mL (≈ 229 µM) |
| Cc1ccc2nc(Oc3ccc(C#N)cc3)c(C3C(C#N)=C(N)N(c4ccc(F)c(F)c4)C4=C3C(=O)CCC4)cc2c1 (stereo not drawn) | 200 µg/mL (≈ 357 µM) | 200 µg/mL (≈ 357 µM) | 250 µg/mL (≈ 447 µM) | 500 µg/mL (≈ 894 µM) | 100 µg/mL (≈ 179 µM) | 250 µg/mL (≈ 447 µM) | 200 µg/mL (≈ 357 µM) | 243 equiv | 27% | 250 µg/mL (≈ 447 µM) |
| COc1ccc2nc(Oc3ccc(C#N)cc3)c(C3C(C#N)=C(N)N(c4cccc(C(F)(F)F)c4)C4=C3C(=O)CCC4)cc2c1 (stereo not drawn) | 200 µg/mL (≈ 329 µM) | 100 µg/mL (≈ 165 µM) | 500 µg/mL (≈ 823 µM) | 1000 µg/mL (≈ 1650 µM) | 500 µg/mL (≈ 823 µM) | 125 µg/mL (≈ 206 µM) | 200 µg/mL (≈ 329 µM) | 260 equiv | 23% | 125 µg/mL (≈ 206 µM) |
| CC1(C)CC(=O)C2=C(C1)N(c1ccc(F)c(F)c1)C(N)=C(C#N)C2c1cc2cc(Cl)ccc2nc1Oc1ccc(C#N)cc1 (stereo not drawn) | 125 µg/mL (≈ 206 µM) | 250 µg/mL (≈ 411 µM) | 500 µg/mL (≈ 822 µM) | 500 µg/mL (≈ 822 µM) | 125 µg/mL (≈ 206 µM) | 100 µg/mL (≈ 164 µM) | 200 µg/mL (≈ 329 µM) | 3.36 equiv | 84% | 200 µg/mL (≈ 329 µM) |
| Cc1ccc2nc(Oc3ccc(C#N)cc3)c(C3C(C#N)=C(N)N(c4ccc(F)c(F)c4)C4=C3C(=O)CC(C)(C)C4)cc2c1 (stereo not drawn) | 200 µg/mL (≈ 340 µM) | 250 µg/mL (≈ 425 µM) | > 1000 µg/mL | 1000 µg/mL (≈ 1700 µM) | 250 µg/mL (≈ 425 µM) | 200 µg/mL (≈ 340 µM) | 250 µg/mL (≈ 425 µM) | 122 equiv | 32% | 250 µg/mL (≈ 425 µM) |
| NYSTATIN | – | – | 100 µg/mL | 100 µg/mL | – | – | – | – | – | – |
| O=C(N[C@H](CO)[C@H](O)c1ccc([N+](=O)[O-])cc1)C(Cl)Cl [CHLORAMPHENICOL] | 50 µg/mL (≈ 155 µM) | 50 µg/mL (≈ 155 µM) | – | – | 50 µg/mL (≈ 155 µM) | 50 µg/mL (≈ 155 µM) | 50 µg/mL (≈ 155 µM) | – | – | 50 µg/mL (≈ 155 µM) |
| COc1ccc2nc(Oc3ccc(C#N)cc3)c(C=O)cc2c1 | 250 µg/mL (≈ 822 µM) | 250 µg/mL (≈ 822 µM) | 1000 µg/mL (≈ 3290 µM) | 1000 µg/mL (≈ 3290 µM) | 200 µg/mL (≈ 657 µM) | 200 µg/mL (≈ 657 µM) | 250 µg/mL (≈ 822 µM) | 47 equiv | 11% | 100 µg/mL (≈ 329 µM) |
| Cc1ccc2nc(Oc3ccc(C#N)cc3)c(C3C(C#N)=C(N)N(c4cccc(C(F)(F)F)c4)C4=C3C(=O)CCC4)cc2c1 (stereo not drawn) | 250 µg/mL (≈ 423 µM) | 100 µg/mL (≈ 169 µM) | 250 µg/mL (≈ 423 µM) | > 1000 µg/mL | 125 µg/mL (≈ 211 µM) | 250 µg/mL (≈ 423 µM) | 200 µg/mL (≈ 338 µM) | 253 equiv | 38% | 250 µg/mL (≈ 423 µM) |
